The test system of one test is CWR22R. The test can be described thus: Cytotoxicity against human 22Rv1 cells assessed as reduction in cell viability measured after 72 hrs by MTT assay. Format: functional, cell-based. As to conditions: 22Rv1, 72 h. In outline: (§1)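 Cells grown at 37°C, 5% CO₂ (22Rv1 in RPMI 1640, HCT 116 in McCoy's; 10% FBS, penicillin/streptomycin). Trypsinized, 5000 cells/well seeded, 24 h attachment. DMSO stocks diluted in medium to final 100, 20, 4, 0.8, 0.16 and 0.032 μM; 0.5% DMSO vehicle control. After 72 h, MTT 0.5 mg/mL final for 3 h; formazan dissolved in DMSO, A570. Viability relative to DMSO control; duplicates, three independent experiments; IC50 calculated.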
(In general: Formazan colour is commonly taken as a measure of viable cells.)

Another test deals with HCT-116. The test can be described thus: Cytotoxicity against human HCT-116 cells assessed as reduction in cell viability measured after 72 hrs by MTT assay. The class given is functional, cell-based. As to conditions: HCT-116, 72 h. In outline:
as §1

The next test has as its system OVCAR-3. The test can be described thus: Cytotoxicity against human OVCAR-3 cells assessed as reduction in cell viability measured after 72 hrs by MTS assay. The class given is functional, cell-based. The following applies: OVCAR-3, 72 h. In outline:
(§2)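 Cells exposed to test substance for 72 h. Viability read by MTS-based absorbance assay (CellTiter 96 AQueous One Solution) relative to DMSO solvent control. Paclitaxel served as positive control.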

In another test the test system is MDA-MB-435. Nature of the test: Cytotoxicity against human MDAMB-435 cells assessed as reduction in cell viability measured after 72 hrs by MTS assay. Format: functional, cell-based. The following applies: MDA-MB-435, 72 h. In outline: as §2
The test system of test [1] is Mycobacterium tuberculosis. Nature of the test: Antitubercular activity against Mycobacterium tuberculosis H37Rv assessed as inhibition of bacterial growth upto 100 ug/ml. The following applies: dose <= 100.0 µg/ml. The class given is functional, organism-based.

Structures can show the parent of a compound that is named as a salt. Calls of active or inactive are those of the source. No cut-off for these calls is given here.

This is an account of results in ChEMBL document CHEMBL5357028, “Acetogenins from the Stem of Uvaria rufa and Their Cytotoxic Activity” (J Nat Prod, 2024).

What is called IC50 is the midpoint of a concentration-inhibition curve.

For `CCCCCCCCCC[C@@H](O)[C@H]1CC[C@H]([C@H]2CC[C@H]([C@H](O)CCCCCCCCC[C@H](O)CCC3=C[C@H](C)OC3=O)O2)O1` [UVARIGRANDIN A], the IC50 in the test on CWR22R came out at 7 µM; in the test with HCT-116, 5.5 µM; in the test on OVCAR-3, 4.6 µM; in the test with MDA-MB-435, 4.1 µM.

For `CC[C@]1(O)C[C@@H]2CN(CCc3c([nH]c4ccccc34)[C@@](C(=O)OC)(c3cc4c(cc3OC)N(C)[C@H]3[C@@](O)(C(=O)OC)[C@H](OC(C)=O)[C@]5(CC)C=CCN6CC[C@]43[C@@H]65)C2)C1` [VINBLASTINE SULFATE], the IC50 in the test on CWR22R and with HCT-116 was 0.001 µM in each case.

With `COc1cc([C@@H]2c3cc4c(cc3[C@@H](O[C@@H]3O[C@@H]5CO[C@@H](C)O[C@H]5[C@H](O)[C@H]3O)[C@H]3COC(=O)[C@H]23)OCO4)cc(OC)c1O` [ETOPOSIDE], the figures for the IC50 in the test on CWR22R and with HCT-116 were 2.3 µM and 1.8 µM, respectively.

Take `CCCCCC[C@H](O)CCC[C@H](O)[C@H]1CC[C@H]([C@H]2CC[C@H]([C@H](O)CCCCCCCCC[C@@H](O)CCC3=C[C@H](C)OC3=O)O2)O1`: the IC50 was 8.2 µM in the test on CWR22R, 1.8 µM in the test with HCT-116, 4.5 µM in the test with OVCAR-3 and 4.4 µM with MDA-MB-435.

Consider `CC(=O)O[C@H]1C(=O)[C@@]2(C)[C@H]([C@H](OC(=O)c3ccccc3)[C@]3(O)C[C@H](OC(=O)[C@H](O)[C@@H](NC(=O)c4ccccc4)c4ccccc4)C(C)=C1C3(C)C)[C@]1(OC(C)=O)CO[C@@H]1C[C@@H]2O` [PACLITAXEL], for which the IC50 in the test with OVCAR-3 was 0.0056 µM; in the test on MDA-MB-435, 0.0026 µM.

Take `CCCCCCCCCC[C@H](O)[C@H]1CC[C@H]([C@H]2CC[C@H]([C@H](O)CCCCCCCCCCCCC3=C[C@H](C)OC3=O)O2)O1` [BULLANIN]: the IC50 in the test on CWR22R is 16.5 µM; in the test with HCT-116, 29.1 µM; in the test on OVCAR-3 it was more than 10 µM; with MDA-MB-435 it was 5.3 µM.

Regarding `CCCCCCCCCC[C@H](O)[C@H]1CC[C@H]([C@H]2CC[C@H]([C@H](O)CCCCCCCC[C@H](O)[C@H](O)CCC3=C[C@H](C)OC3=O)O2)O1`, the half-inhibitory concentration (IC50) in the test on CWR22R is 8.3 µM; in the test with HCT-116, 15 µM; with OVCAR-3 it was more than 10 µM; in the test on MDA-MB-435, 4.6 µM.

As to `CCCCCC[C@H](O)CCC[C@H](O)[C@H]1CC[C@H]([C@H]2CC[C@H]([C@H](O)CCCCCCCCCCCCC3=C[C@H](C)OC3=O)O2)O1` [SQUAMOCIN], the IC50 in the test on CWR22R is 6.4 µM; in the test with HCT-116, 1.2 µM; in the test with OVCAR-3, 4.5 µM; with MDA-MB-435, 4.6 µM.

Regarding `CCCCCCCCCC[C@@H](O)[C@H]1CC[C@H]([C@H]2CC[C@H]([C@H](O)CCCCCCCCC[C@@H](O)CCC3=C[C@H](C)OC3=O)O2)O1`, the IC50 in the test with CWR22R is 17.5 µM; in the test on HCT-116 it was 9.2 µM; with OVCAR-3 it was 3.5 µM; with MDA-MB-435 it was 4.6 µM. In test [1], the outcome was inactive.

In the case of `CCCCCCCCCC[C@@H](O)[C@H]1CC[C@H]([C@H]2CC[C@H]([C@H](O)CCCCCCCC[C@H](O)[C@H](O)CCC3=C[C@H](C)OC3=O)O2)O1`, the 50% inhibitory concentration (IC50) in the test with CWR22R amounted to 5.5 µM; in the test with HCT-116 it was 2.7 µM; in the test with OVCAR-3, 3.7 µM; in the test on MDA-MB-435, 4.4 µM.

Consider `CCCCCCCCCC[C@H](O)[C@H]1CC[C@H]([C@H]2CC[C@H]([C@H](O)CCCCCCCC[C@H](O)CCCC3=C[C@H](C)OC3=O)O2)O1`, for which the IC50 stood at 12.5 µM with CWR22R and 10 µM in the test with HCT-116.

As to `CCCCCC[C@H](O)CCC[C@H](O)[C@H]1CC[C@H]([C@H]2CC[C@H]([C@H](O)CCCCCCCCCCCCCCC3=C[C@H](C)OC3=O)O2)O1`, the IC50 came to 5.6 µM in the test on CWR22R, 1.2 µM in the test on HCT-116, 4.4 µM in the test with OVCAR-3 and 4.5 µM in the test on MDA-MB-435.

With `CCCCCCCCCC[C@@H](O)[C@H]1CC[C@H]([C@H]2CC[C@H]([C@H](O)CCCCCCCCCCCCC3=C[C@H](C)OC3=O)O2)O1` [ISODESAACETYLUVARICIN], the IC50 is 7.8 µM in the test on CWR22R, 2.8 µM with HCT-116, more than 10 µM in the test with OVCAR-3 and 4.1 µM in the test on MDA-MB-435.
